Measurements: ChEMBL document CHEMBL3244198, “Hetacillin (R)- and (S)-sulfoxides. Synthesis and structure-activity relationships” (1978)
Converted amounts (≈) assume the structure as drawn.

How the values were obtained:
Format in all cases: functional
Streptococcus pneumoniae = experiment: Antibacterial activity against Streptococcus pneumoniae 9585 by two-fold serial dilution technique
Summary of the method: (§1)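 MIC read as µg/mL from twofold serial dilutions of each compound in nutrient broth, tested against the named strain.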

Streptococcus pyogenes [1] = experiment: Antibacterial activity against Streptococcus pyogenes 9604 by two-fold serial dilution technique; summary of the method: as §1
Escherichia coli = experiment: Antibacterial activity against Escherichia coli 15119 by two-fold serial dilution technique; summary of the method: as §1
Proteus vulgaris = experiment: Antibacterial activity against Proteus vulgaris 9716 by two-fold serial dilution technique; summary of the method: as §1
Staphylococcus aureus [2] = experiment: Antibacterial activity against penicillin-resistant Staphylococcus aureus 9606 by two-fold serial dilution technique
Summary of the method: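 MIC (µg/mL) was determined by twofold serial dilution in nutrient broth against penicillin-resistant S. aureus 9606.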

Proteus mirabilis = experiment: Antibacterial activity against Proteus mirabilis 9900 by two-fold serial dilution technique; summary of the method: as §1
Staphylococcus aureus [3] = experiment: Antibacterial activity against Staphylococcus aureus 9537 by two-fold serial dilution technique; summary of the method: as §1
Streptococcus pyogenes [4] = experiment: Antibacterial activity against Streptococcus pyogenes A9604 infected in po dosed mouse assessed as mouse survival administered at 3.5 hrs post-infection measured for 5 days; conditions: read-out: PD50
Summary of the method: (§2)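 Mice were challenged intraperitoneally with about 1.3 × 10^3 S. pyogenes A9604 per mouse, diluted in brain heart infusion broth to give a uniform lethal infection. Fourfold compound dilutions were given intramuscularly or orally at 1 and 3.5 h postinfection. Survivors were followed for 5 days. PD50 is the total dose (mg/kg) protecting 50% of mice, calculated by the Spearman-Kärber method.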

Streptococcus pyogenes [5] = experiment: Antibacterial activity against Streptococcus pyogenes A9604 infected in mouse assessed as mouse survival administered intramuscularly at 1 hr post-infection measured for 5 days; conditions: A9604, im, read-out: PD50; summary of the method: as §2

With `CC1(C)N=C(c2ccccc2)C(=O)N1[C@@H]1C(=O)N2[C@@H]1[S@+]([O-])C(C)(C)[C@@H]2C(=O)O` the MIC (Streptococcus pneumoniae) was 1 µg/mL (≈ 2.48 µM), the MIC (Streptococcus pyogenes [1]) was 1 µg/mL (≈ 2.48 µM) and the MIC (Escherichia coli) was greater than 125 µg/mL. The MIC (Proteus vulgaris) was greater than 125 µg/mL, the MIC (Staphylococcus aureus [2]) was greater than 125 µg/mL and the MIC (Proteus mirabilis) was greater than 125 µg/mL. The MIC (Staphylococcus aureus [3]) was greater than 8 µg/mL.

`CC1(C)N[C@H](c2ccccc2)C(=O)N1[C@@H]1C(=O)N2[C@@H]1[S@+]([O-])C(C)(C)[C@@H]2C(=O)O` showed an MIC (Streptococcus pneumoniae) of 0.13 µg/mL (≈ 0.321 µM), an MIC (Streptococcus pyogenes [1]) of 0.13 µg/mL (≈ 0.321 µM) and an MIC (Escherichia coli) of 8 µg/mL (≈ 19.7 µM). The MIC (Proteus vulgaris) was 1 µg/mL (≈ 2.47 µM), the ED50 (Streptococcus pyogenes [4]) was 9.4 mg/kg and the ED50 (Streptococcus pyogenes [5]) was 3.1 mg/kg. It also gave an MIC (Staphylococcus aureus [2]) greater than 125 µg/mL, an MIC (Proteus mirabilis) of 1 µg/mL (≈ 2.47 µM) and an MIC (Staphylococcus aureus [3]) of 1 µg/mL (≈ 2.47 µM).

Work on `CC1(C)N[C@H](c2ccccc2)C(=O)N1[C@@H]1C(=O)N2[C@@H]1[S@@+]([O-])C(C)(C)[C@@H]2C(=O)O` yielded an MIC (Streptococcus pneumoniae) of 0.5 µg/mL (≈ 1.23 µM), an MIC (Streptococcus pyogenes [1]) of 0.5 µg/mL (≈ 1.23 µM) and an MIC (Escherichia coli) of 32 µg/mL (≈ 78.9 µM). It also gave an MIC (Proteus vulgaris) of 4 µg/mL (≈ 9.86 µM), an ED50 (Streptococcus pyogenes [4]) greater than 25 mg/kg and an ED50 (Streptococcus pyogenes [5]) of 9.6 mg/kg. The MIC (Staphylococcus aureus [2]) was greater than 125 µg/mL, the MIC (Proteus mirabilis) was 4 µg/mL (≈ 9.86 µM) and the MIC (Staphylococcus aureus [3]) was 4 µg/mL (≈ 9.86 µM).

Molecule `CC1(C)S[C@@H]2[C@H](N3C(=O)[C@@H](c4ccccc4)NC3(C)C)C(=O)N2[C@H]1C(=O)O` [HETACILLIN] has an MIC (Streptococcus pneumoniae) of 0.004 µg/mL (≈ 0.0103 µM), an MIC (Streptococcus pyogenes [1]) of 0.004 µg/mL (≈ 0.0103 µM) and an MIC (Escherichia coli) of 1 µg/mL (≈ 2.57 µM). The MIC (Proteus vulgaris) was 0.13 µg/mL (≈ 0.334 µM), the ED50 (Streptococcus pyogenes [4]) was 0.3 mg/kg and the ED50 (Streptococcus pyogenes [5]) was 0.2 mg/kg. The MIC (Staphylococcus aureus [2]) was greater than 125 µg/mL, the MIC (Proteus mirabilis) was 0.13 µg/mL (≈ 0.334 µM) and the MIC (Staphylococcus aureus [3]) was 0.016 µg/mL (≈ 0.0411 µM).
